SMILES strings stand for the structures. Where only a bound is given, the exact number is not on record here.

Consider ten compounds from ChEMBL document CHEMBL1165965, “Synthesis and structure-activity relationships of 1,2,3,4-tetrahydropyrido[2,3-b]pyrazines as potent and selective inhibitors of the anaplastic lymphoma kinase” (Bioorg Med Chem, 2010).

Assay [1] has as its target Non-receptor tyrosine-protein kinase TYK2 (Homo sapiens) (UniProt P29597). The experiment in a line: Inhibition of TYK2 JH1 catalytic domain at 1 uM. An outline of the steps:
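Single-concentration screen on the Ambit KINOMEscan platform, run against a panel of 250–400 kinases. Per-kinase inhibition was also summarized as S(90), the fraction of kinases inhibited by more than 90%.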

For assay [2], the target named is T1, Serine/threonine-protein kinase PLK4 (Homo sapiens) (UniProt O00444).
T1 sequence (whole entry): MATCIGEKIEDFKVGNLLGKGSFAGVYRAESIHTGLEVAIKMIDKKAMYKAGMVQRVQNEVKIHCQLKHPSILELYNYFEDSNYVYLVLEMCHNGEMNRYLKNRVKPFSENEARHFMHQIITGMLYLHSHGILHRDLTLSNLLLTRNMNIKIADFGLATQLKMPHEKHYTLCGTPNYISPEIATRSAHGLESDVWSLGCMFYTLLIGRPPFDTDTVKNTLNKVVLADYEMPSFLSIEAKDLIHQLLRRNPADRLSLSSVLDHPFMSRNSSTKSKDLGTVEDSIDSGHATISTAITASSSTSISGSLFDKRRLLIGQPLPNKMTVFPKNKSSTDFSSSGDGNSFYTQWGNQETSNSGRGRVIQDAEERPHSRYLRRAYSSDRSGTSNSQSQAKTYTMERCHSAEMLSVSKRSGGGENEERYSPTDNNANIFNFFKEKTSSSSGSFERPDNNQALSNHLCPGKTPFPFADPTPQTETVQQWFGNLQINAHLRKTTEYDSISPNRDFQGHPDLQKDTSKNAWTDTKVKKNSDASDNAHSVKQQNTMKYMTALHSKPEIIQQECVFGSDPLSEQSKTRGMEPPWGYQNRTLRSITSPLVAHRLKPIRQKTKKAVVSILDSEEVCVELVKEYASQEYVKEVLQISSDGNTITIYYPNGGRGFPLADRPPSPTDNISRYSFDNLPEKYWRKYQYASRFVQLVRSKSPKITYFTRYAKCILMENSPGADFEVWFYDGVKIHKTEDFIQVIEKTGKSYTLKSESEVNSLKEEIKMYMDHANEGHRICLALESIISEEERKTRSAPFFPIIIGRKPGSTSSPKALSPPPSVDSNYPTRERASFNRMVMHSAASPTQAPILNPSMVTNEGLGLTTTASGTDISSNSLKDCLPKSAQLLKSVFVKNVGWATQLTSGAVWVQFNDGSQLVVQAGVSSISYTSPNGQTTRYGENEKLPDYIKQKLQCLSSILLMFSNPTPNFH
As to the kind of experiment: Inhibition of PLK4 at 1 uM.

For assay [3], the target named is Serine/threonine-protein kinase PAK 6 (Homo sapiens) (UniProt Q9NQU5). As to the kind of experiment: Inhibition of PAK6 at 1 uM.
The target in assay [4] is SRSF protein kinase 1 (Homo sapiens) (UniProt Q96SB4). As to the kind of experiment: Inhibition of SRPK1 at 1 uM.
For assay [5], the target named is Interferon-induced, double-stranded RNA-activated protein kinase (Homo sapiens) (UniProt P19525). The experiment in a line: Inhibition of PRKR at 1 uM.
Assay [6] deals with T2, Serine/threonine-protein kinase ULK1 (Homo sapiens) (UniProt O75385).
T2 sequence (whole entry): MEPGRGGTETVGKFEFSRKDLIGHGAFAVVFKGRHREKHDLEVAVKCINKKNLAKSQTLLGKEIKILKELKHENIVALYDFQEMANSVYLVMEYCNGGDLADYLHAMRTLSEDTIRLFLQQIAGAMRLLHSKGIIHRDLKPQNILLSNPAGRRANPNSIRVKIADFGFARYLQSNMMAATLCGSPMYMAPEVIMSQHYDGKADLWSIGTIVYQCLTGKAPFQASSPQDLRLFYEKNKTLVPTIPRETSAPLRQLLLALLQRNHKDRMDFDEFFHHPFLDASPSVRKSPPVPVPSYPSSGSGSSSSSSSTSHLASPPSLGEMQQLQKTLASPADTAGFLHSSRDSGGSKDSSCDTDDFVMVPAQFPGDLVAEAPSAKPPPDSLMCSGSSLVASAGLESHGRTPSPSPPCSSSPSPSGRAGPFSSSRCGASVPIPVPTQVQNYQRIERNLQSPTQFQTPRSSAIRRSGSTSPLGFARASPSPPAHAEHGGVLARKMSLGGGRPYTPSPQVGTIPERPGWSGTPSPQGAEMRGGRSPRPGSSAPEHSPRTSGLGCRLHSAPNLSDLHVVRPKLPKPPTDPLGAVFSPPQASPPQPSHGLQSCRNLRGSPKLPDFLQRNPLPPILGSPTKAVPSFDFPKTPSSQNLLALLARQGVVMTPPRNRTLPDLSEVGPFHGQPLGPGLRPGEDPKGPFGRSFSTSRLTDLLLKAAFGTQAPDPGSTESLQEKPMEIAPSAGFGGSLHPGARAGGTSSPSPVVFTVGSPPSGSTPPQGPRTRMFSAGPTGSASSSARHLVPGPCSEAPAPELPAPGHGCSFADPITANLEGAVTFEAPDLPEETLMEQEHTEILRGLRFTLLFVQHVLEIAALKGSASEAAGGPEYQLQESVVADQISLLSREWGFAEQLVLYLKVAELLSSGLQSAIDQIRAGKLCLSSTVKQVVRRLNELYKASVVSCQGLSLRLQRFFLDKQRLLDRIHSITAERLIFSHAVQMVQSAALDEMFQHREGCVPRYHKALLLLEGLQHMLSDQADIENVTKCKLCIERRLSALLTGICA
The experiment in a line: Inhibition of ULK1 at 1 uM.

The target of assay [7] is Casein kinase I isoform gamma-2 (Homo sapiens) (UniProt P78368). The experiment in a line: Inhibition of CSNK1G2 at 1 uM. In a few lines:
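Single-concentration screen using Ambit Bioscience KINOMEscan technology across a panel of 250–400 kinases. Per-kinase inhibition from this screen was summarized as S(90), the fraction of kinases inhibited by more than 90%.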

Assay [8] has as its target Cyclin-dependent kinase 18 (Homo sapiens) (UniProt Q07002). The experiment in a line: Inhibition of PCTK3 at 1 uM.
For assay [9], the system named is Mast/stem cell growth factor receptor Kit (Homo sapiens), P10721 [L576P]. The experiment in a line: Inhibition of KIT L576P mutant at 1 uM.
Sequence of Mast/stem cell growth factor receptor Kit (Homo sapiens), P10721 [L576P] (P10721 whole entry L576P): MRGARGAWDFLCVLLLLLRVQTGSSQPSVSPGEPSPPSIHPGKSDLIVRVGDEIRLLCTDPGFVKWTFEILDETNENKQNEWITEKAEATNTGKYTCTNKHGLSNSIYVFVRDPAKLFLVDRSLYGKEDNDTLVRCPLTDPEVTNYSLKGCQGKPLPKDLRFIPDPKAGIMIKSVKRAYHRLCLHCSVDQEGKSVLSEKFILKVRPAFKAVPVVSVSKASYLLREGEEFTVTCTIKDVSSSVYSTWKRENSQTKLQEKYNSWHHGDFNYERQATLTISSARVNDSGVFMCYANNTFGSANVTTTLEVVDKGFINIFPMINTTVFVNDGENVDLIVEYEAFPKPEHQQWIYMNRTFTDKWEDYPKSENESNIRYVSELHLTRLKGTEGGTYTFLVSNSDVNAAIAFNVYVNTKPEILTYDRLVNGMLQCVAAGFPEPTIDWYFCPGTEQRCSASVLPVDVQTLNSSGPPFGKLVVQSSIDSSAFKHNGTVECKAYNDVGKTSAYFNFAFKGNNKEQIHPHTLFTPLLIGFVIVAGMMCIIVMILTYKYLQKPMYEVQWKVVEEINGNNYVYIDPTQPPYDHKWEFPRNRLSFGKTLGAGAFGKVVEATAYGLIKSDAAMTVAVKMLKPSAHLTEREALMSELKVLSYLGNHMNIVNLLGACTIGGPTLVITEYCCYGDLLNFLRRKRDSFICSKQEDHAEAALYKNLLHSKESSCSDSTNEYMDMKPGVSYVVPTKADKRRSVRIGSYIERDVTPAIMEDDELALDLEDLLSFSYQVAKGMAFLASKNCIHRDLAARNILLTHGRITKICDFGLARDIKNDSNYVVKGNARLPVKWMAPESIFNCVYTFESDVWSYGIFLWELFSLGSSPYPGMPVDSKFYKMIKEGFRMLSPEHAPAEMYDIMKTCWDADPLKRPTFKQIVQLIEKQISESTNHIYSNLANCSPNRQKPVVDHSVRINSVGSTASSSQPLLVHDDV

Sequence of Interferon-induced, double-stranded RNA-activated protein kinase (Homo sapiens) (P19525 whole entry): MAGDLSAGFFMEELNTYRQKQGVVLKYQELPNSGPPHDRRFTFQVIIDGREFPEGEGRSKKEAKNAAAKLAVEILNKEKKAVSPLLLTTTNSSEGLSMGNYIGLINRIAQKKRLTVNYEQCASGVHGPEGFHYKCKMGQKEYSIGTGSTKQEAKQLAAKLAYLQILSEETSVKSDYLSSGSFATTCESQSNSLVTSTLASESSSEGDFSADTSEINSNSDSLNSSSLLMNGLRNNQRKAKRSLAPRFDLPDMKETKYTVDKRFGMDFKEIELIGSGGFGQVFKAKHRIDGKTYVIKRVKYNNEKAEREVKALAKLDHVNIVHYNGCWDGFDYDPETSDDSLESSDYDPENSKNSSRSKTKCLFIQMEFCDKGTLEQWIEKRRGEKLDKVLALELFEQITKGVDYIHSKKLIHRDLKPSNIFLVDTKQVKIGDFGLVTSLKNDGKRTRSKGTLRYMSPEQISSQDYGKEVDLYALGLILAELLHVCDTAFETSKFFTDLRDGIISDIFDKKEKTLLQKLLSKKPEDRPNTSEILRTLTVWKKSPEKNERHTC
Sequence of Serine/threonine-protein kinase PAK 6 (Homo sapiens) (Q9NQU5 whole entry, looked up): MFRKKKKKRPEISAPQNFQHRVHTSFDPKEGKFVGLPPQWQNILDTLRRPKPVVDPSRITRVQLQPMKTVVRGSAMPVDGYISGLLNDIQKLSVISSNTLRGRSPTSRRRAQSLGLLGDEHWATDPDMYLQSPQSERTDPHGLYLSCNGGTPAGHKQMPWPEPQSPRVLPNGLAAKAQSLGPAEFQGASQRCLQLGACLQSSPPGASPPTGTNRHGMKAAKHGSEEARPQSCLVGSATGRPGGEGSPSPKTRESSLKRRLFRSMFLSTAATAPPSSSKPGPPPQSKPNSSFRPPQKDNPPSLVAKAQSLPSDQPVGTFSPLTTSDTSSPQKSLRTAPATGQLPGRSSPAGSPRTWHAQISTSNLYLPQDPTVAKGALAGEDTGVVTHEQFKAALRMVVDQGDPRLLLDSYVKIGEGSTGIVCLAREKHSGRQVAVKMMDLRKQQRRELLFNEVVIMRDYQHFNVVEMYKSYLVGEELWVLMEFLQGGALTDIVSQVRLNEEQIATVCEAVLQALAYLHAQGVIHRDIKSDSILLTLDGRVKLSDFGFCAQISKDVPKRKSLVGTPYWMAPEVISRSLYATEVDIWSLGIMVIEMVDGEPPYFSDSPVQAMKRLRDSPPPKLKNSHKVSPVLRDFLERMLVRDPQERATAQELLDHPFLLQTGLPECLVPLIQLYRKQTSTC
Sequence of Cyclin-dependent kinase 18 (Homo sapiens) (Q07002 whole entry): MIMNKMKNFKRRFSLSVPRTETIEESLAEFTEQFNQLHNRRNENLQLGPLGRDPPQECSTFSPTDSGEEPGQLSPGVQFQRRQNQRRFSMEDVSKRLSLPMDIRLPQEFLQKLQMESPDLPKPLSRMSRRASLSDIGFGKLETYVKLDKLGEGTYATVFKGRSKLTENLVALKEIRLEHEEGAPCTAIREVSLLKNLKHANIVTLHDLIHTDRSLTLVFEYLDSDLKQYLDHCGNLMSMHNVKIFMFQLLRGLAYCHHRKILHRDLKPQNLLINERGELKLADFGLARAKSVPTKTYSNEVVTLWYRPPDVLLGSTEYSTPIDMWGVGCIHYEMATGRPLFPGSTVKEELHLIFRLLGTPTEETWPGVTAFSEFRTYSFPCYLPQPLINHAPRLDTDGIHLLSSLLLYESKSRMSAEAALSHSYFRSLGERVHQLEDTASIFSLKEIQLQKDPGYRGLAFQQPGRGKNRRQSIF
Sequence of Non-receptor tyrosine-protein kinase TYK2 (Homo sapiens) (P29597 whole entry, the tested form may be a part): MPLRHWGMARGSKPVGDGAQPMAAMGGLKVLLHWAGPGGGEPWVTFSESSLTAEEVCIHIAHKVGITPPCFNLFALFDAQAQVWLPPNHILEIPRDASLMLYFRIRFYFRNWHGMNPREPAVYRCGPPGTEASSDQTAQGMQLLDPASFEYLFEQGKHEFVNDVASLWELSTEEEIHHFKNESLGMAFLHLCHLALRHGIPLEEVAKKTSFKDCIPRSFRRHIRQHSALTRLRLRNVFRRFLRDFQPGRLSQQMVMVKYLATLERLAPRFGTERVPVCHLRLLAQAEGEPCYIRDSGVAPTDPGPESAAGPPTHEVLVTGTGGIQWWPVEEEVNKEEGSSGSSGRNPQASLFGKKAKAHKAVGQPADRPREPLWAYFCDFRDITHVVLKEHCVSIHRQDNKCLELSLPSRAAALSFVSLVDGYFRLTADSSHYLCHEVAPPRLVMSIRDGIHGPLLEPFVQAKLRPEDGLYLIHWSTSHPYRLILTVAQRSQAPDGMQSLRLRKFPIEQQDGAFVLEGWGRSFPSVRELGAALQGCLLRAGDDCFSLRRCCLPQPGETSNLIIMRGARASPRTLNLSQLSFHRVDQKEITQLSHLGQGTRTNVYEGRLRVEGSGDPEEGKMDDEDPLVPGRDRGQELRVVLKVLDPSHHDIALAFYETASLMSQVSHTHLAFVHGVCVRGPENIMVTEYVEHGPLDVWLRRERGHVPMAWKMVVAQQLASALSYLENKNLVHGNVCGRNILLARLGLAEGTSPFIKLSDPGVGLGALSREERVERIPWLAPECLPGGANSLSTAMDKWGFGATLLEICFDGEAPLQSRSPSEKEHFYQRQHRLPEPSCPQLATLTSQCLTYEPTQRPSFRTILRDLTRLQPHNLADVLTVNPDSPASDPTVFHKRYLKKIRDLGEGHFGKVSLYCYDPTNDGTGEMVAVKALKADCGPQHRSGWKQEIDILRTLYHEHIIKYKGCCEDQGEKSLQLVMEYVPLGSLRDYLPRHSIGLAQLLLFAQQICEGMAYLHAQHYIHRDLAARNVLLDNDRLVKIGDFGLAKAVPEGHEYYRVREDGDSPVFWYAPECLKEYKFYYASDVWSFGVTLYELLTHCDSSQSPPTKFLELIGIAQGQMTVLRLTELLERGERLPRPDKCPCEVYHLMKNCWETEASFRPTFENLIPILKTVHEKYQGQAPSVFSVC
Sequence of SRSF protein kinase 1 (Homo sapiens) (Q96SB4 whole entry): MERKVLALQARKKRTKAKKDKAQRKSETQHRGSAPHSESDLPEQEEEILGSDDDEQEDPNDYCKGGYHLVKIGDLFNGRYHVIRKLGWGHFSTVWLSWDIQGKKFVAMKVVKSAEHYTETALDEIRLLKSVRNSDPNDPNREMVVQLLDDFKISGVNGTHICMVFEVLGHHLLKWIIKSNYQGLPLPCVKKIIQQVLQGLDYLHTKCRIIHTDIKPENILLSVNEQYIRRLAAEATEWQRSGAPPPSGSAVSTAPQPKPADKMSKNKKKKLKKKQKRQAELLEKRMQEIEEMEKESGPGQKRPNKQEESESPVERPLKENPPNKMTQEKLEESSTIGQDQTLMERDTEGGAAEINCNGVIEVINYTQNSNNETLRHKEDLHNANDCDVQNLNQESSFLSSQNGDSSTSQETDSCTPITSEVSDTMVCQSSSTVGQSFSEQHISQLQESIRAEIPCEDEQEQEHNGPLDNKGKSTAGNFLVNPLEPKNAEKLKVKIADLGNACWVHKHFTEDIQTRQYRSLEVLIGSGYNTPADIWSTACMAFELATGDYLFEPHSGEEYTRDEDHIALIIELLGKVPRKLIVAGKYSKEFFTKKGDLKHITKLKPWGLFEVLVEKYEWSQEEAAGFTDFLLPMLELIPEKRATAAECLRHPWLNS
Sequence of Casein kinase I isoform gamma-2 (Homo sapiens) (P78368 whole entry, looked up, canonical isoform): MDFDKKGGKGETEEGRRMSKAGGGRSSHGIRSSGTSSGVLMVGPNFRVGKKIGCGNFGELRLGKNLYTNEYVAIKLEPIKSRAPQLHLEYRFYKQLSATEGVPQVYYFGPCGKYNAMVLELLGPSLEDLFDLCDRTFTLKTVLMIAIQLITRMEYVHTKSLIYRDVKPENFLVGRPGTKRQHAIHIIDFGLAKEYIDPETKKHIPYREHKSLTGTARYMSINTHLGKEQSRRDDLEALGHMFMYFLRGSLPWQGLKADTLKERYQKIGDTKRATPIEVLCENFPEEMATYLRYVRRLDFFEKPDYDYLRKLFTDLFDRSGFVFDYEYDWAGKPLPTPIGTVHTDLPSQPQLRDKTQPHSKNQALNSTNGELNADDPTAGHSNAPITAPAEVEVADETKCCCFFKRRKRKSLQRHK

What is called inhibition is the percentage by which the read-out fell short of the control. A low value points to a response near the control. On to `FC(F)(F)c1ccc(Cl)cc1CN1CCNc2ncc(-c3ccnc(N4CCNCC4)c3)cc21`, for which the inhibition in assay [1] is 72%; in [2] it was < 50%; in assay [3], < 50%; in assay [4], < 50%; in assay [5] it was < 50%; in assay [6] it was < 50%. For the same compound, the inhibition in assay [7] was < 50%; in assay [8] it was < 50%; in assay [9], 99%.

On to `CN1CCN(c2ccc(-c3cnc4c(c3)N(Cc3cc(Cl)ccc3Cl)CCN4)cn2)CC1`, for which the inhibition in [1], in assay [2], in assay [3], in [4], in assay [5] and in assay [6] was < 50% in each case. Further, the inhibition in [7] was < 50%; in assay [8], < 50%; in assay [9] it was 98%.

As to `COC1CCN(C(=O)c2ccc(-c3cnc4c(c3)N(Cc3cc(Cl)ccc3C(F)(F)F)CCN4)cc2)CC1`, the inhibition is < 50% in assay [1]; 73.8% in [2]; < 50% in assay [3]; < 50% in assay [4]; < 50% in assay [5]; < 50% in assay [7].

As to `O=C(c1ccc(-c2cnc3c(c2)N(Cc2cc(Cl)ccc2C(F)(F)F)CCN3)cc1)N1CCCCC1`, the inhibition in assay [1], in assay [2], in assay [3], in assay [4], in assay [5] and in assay [7] was < 50% throughout.

As for `O=C(O)c1ccc(-c2cnc3c(c2)N(Cc2cc(Cl)ccc2C(F)(F)F)CCN3)cc1`, the inhibition was < 50% in assay [1]; 91.7% in assay [2]; < 50% in assay [3]; < 50% in assay [4]; < 50% in assay [5]; < 50% in assay [7].

As to `CN1CCN(c2ccc(-c3cnc4c(c3)N(Cc3cc(F)ccc3F)CCN4)cn2)CC1`, the inhibition in [1], in assay [2], in [3], in [4], in assay [5] and in [6] was < 50% throughout. Besides, the inhibition in [7] is < 50%; in assay [8], < 50%; in assay [9], 75%.

With `O=C(c1ccc(-c2cnc3c(c2)N(Cc2cc(Cl)ccc2C(F)(F)F)CCN3)cc1)N1CCC(N2CCCC2)CC1`, the inhibition was < 50% in [1]; 92.4% in assay [2]; < 50% in assay [3]; < 50% in assay [4]; < 50% in assay [5]; < 50% in assay [7].

Consider `CN1CCN(c2ccc(-c3cnc4c(c3)N(Cc3c(F)ccc(F)c3Cl)CCN4)cn2)CC1`, for which the inhibition in assay [1], in [2], in assay [3], in [4], in [5] and in assay [6] was < 50% throughout. Further, the inhibition in [7] was < 50%; in [8] it was < 50%; in [9], 73%.

As for `CC(=O)N1CCN(c2cc(-c3cnc4c(c3)N(Cc3cc(Cl)ccc3C(F)(F)F)CCN4)ccn2)CC1`, the inhibition in assay [1] was 72%; in assay [2], < 50%; in [3], < 50%; in [4], < 50%; in assay [5], < 50%; in [6], < 50%. Also, the figures for the inhibition in assay [7], in assay [8] and in assay [9] were < 50%, < 50% and 90%, respectively.

With `CN1CCN(c2ccc(-c3cnc4c(c3)N(Cc3cc(Cl)ccc3C(F)(F)F)CCN4)cn2)CC1`, the inhibition was 79% in [1]; < 50% in [2]; < 50% in assay [3]; < 50% in [4]; < 50% in [5]; < 50% in assay [6]. For the same compound, the values for the inhibition in assay [7], in [8] and in [9] were < 50%, < 50% and 80%, respectively.
